Laboratory results from ChEMBL document CHEMBL1144742, “Mithramycin analogues generated by combinatorial biosynthesis show improved bioactivity” (2008).

Tests used:
MDA-MB-231 = experiment: Induction of apoptosis in estrogen receptor negative human MDA231 cells at 20 uM after 24 hrs by TUNEL assay; assay type: functional
How it was run: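 ER-negative MDA-231 breast cancer cells, treated 24 h at 20 μM. Apoptosis read by TUNEL staining with confocal microscopy as percent TUNEL-positive cells. Baseline apoptosis of untreated cells used for normalization. Mean ± standard error of three independent experiments.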

MCF7 = experiment: Induction of apoptosis in estrogen receptor positive human MCF7 cells at 15 uM after 24 hrs by TUNEL assay; assay type: functional
How it was run: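 ER-positive MCF-7 breast cancer cells, exposed 24 h at 15 μM. Apoptotic cells scored by TUNEL labelling and confocal microscopy, expressed as percent TUNEL-positive, normalized against untreated baseline. Mean ± standard error from three independent experiments.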

| Structure (SMILES) | Activity (MDA-MB-231) [%] | Activity (MCF7) [%] |
| --- | --- | --- |
| CO[C@H](C(=O)[C@@H](O)[C@@H](C)O)[C@@H]1Cc2cc3cc(O[C@H]4C[C@@H](O[C@H]5C[C@@H](O)[C@H](O)[C@@H](C)O5)[C@H](O)[C@@H](C)O4)c(C)c(O)c3c(O)c2C(=O)[C@H]1O[C@H]1C[C@@H](O[C@H]2C[C@@H](O[C@H]3C[C@](C)(O)[C@H](O)[C@@H](C)O3)[C@@H](O)[C@H](C)O2)[C@H](O)[C@@H](C)O1 | 6.46 | 3.9 |
| CO[C@H](C(=O)[C@@H](O)[C@@H](C)O)[C@@H]1Cc2cc3cc(O[C@H]4C[C@@H](O)[C@H](O)[C@@H](C)O4)c(C)c(O)c3c(O)c2C(=O)[C@H]1O[C@H]1C[C@@H](O[C@H]2C[C@@H](O[C@H]3C[C@](C)(O)[C@H](O)[C@@H](C)O3)[C@@H](O)[C@@H](C)O2)[C@H](O)[C@@H](C)O1 | 12.6 | 26.3 |
| CO[C@H](C(=O)[C@@H](O)[C@@H](C)O)[C@@H]1Cc2cc3cc(O[C@H]4C[C@@H](O[C@H]5C[C@@H](O)[C@H](O)[C@@H](C)O5)[C@H](O)[C@@H](C)O4)c(C)c(O)c3c(O)c2C(=O)[C@H]1O[C@H]1C[C@@H](O[C@H]2C[C@](C)(O)[C@H](O)[C@@H](C)O2)[C@H](O)[C@@H](C)O1 | 7.29 | 50.3 |
| CO[C@H](C(=O)[C@@H](O)[C@@H](C)O)[C@@H]1Cc2cc3cc(O[C@H]4C[C@@H](O[C@H]5C[C@@H](O)[C@H](O)[C@@H](C)O5)[C@H](O)[C@@H](C)O4)c(C)c(O)c3c(O)c2C(=O)[C@H]1O[C@H]1C[C@@H](O[C@H]2C[C@@H](O[C@H]3C[C@H](O)[C@H](O)[C@@H](C)O3)[C@@H](O)[C@@H](C)O2)[C@H](O)[C@@H](C)O1 | 63.6 | 64.8 |
